Source: PubChem (several laboratories)
CHOP UPR activ: activators of apoptotic CHOP UPR arm, primary screen, cell-based, CHO-CHOP luciferase reporter, luminescence, uHTS; activation, % at 10 µM; UPR activation; percent of tunicamycin response over DMSO baseline; 330,000 tested, 0.34% active;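 active means at 10 µM dose, activation of 40% or more, normalized to positive control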;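 further: 100% = tunicamycin at 10 µg/mL and 0% = DMSO alone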
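System: CHO-CHOP luciferase reporter cell line; amount: 500 cells/well; buffer or medium: F12 medium containing 10% fetal bovine serum; incubation: 6 h compound exposure at 37 °C after overnight seeding; measured by: luciferase luminescence after 10 min with Steady-Glo reagent; evaluation: % reporter activation, DMSO baseline versus tunicamycin full activation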
CHOP inhibitor: inhibitors of CHOP promoter induction, primary screen, cell-based, unfolded protein response, luciferase reporter; CHO-K1 CHOP-promoter luciferase, tunicamycin-induced, 15-18 h; inhibition, % at 10 µM; 220,000 tested, 3.8% active; AID 2732, 2010;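 active means compounds that reduced the stress-induced luciferase reporter signal by more than about 70% of percent inhibition, limit read from the data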;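 further: 0% = tunicamycin plus vehicle and 100% = wells without tunicamycin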
FXN GAA850 act: FXN promoter activators, primary screen, cell-based, luciferase luminescence, HEK293 lucGAA850; activation, % at 6 µM; 360,000 tested, 0.56% active; HEK293 lucGAA850 FXN promoter luciferase reporter, 24 h; percent of 10 µM SAHA response;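 active means activation above the average of all compounds screened plus 3 SD, cutoff fixed separately per campaign, cut at about 7.5% in these data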;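 further: 0% = DMSO wells and 100% = 10 µM SAHA wells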
UPR XBP1 act: activators of adaptive XBP1 UPR arm, primary screen, cell-based, CHO-XBP1 luciferase reporter, luminescence, uHTS. IRE1-XBP1 UPR activation; percent of tunicamycin response, DMSO as zero. activation, % at 20 µM. 330,000 tested, 0.33% active. AID 463104, 2010;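 active means versus positive control, 20 µM dose yields 30% or more activation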;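 further: 100% = tunicamycin at 10 µg/mL and 0% = DMSO only wells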
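Assay system: CHO-XBP1 luciferase reporter cells; Schedule: 6 h treatment, 37 °C; Detection: glow luminescence from Steady-Glo reagent; Benchmarks: high control tunicamycin 10 µg/mL final, low control DMSO vehicle only.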
CHOP inh conf: retest of CHOP induction inhibitors, confirmation, cell-based; shares compounds with CHOP inhibitor; CHO-CHOP promoter luciferase reporter, tunicamycin-induced, luminescence; inhibition, % at 10 µM; 2,100 tested, 45% active; AID 504437, 2011;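 active means mean of three repeat readings of reporter signal inhibition above a set limit, cut at about 70% in these data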;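 further: 0% = tunicamycin plus vehicle and 100% = wells lacking tunicamycin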
Numbers without * were called inactive; · = not tested or not shown. The full list was thinned out, with hits kept by preference.

SMILES | CHOP UPR activ | CHOP inhibitor | FXN GAA850 act | UPR XBP1 act | CHOP inh conf
CC(=O)Nc1sc(N/N=C\c2ccccc2Cl)nc1-c1cccs1 | 4.7 | 102.8* | -8.6 | 3.6 | 3.0
O=c1[nH]c2ccc(S(=O)(=O)N3CCC(Cc4ccccc4)CC3)cc2o1 | -1.4 | 100.2* | -0.3 | -1.7 | 16.5
CCCCC(C)Sc1nc2c([nH]1)c(=S)n(C)c(=O)n2C (configuration not stated) | · | · | 7.2 | · | ·
COc1ccccc1NC(=O)c1c(N=Cc2ccccc2O)cnn1C | 0.2 | 100.7* | · | 15.6 | 14.0
C/C(N)=C(/C#N)C(=O)COC(=O)C1CCC(C(C)(C)C)CC1 (configuration not stated) | 3.7 | 97.3* | 1.1 | 0.4 | 86.7*
Clc1ccc2c(SCC3CO3)c3ccccc3nc2c1 (configuration not stated) | · | · | 1.8 | · | ·
O=C(Nc1nccs1)c1csc([C@H]2C[C@H](O)[C@@H](CO)O2)n1 | · | · | 3.6 | · | ·
Cc1ccccc1N(C(=O)Cc1c[nH]c2ccccc12)C(C(=O)NC1CCCCC1)c1ccco1 (configuration not stated) | 2.0 | 102.9* | 4.1 | 5.7 | 51.1
COc1cccc(CNC(=O)[C@H](C)NC(=O)N2CC(=O)Nc3ccccc32)c1 | · | · | 0.0 | · | ·
Cc1nn(-c2ccc(F)cc2)c2nc(N)c(C#N)c(-c3cccs3)c12 | 1.3 | 99.7* | -1.4 | 6.0 | 42.3
N=C(N)SCCc1ccc(CCSC(=N)N)cc1 | · | 5.1 | · | · | ·
Cc1ccc2c(=O)n3c(nc2c1)C(Cc1ccc(O)cc1)NC(=O)c1ccc(Cl)cc1-3 (configuration not stated) | -0.7 | · | · | 5.5 | ·
Cc1ccc(O)c(NC(=O)c2noc3c2CCc2ccccc2-3)c1 | 7.8 | 107.3* | 6.6 | 1.9 | -96.1
Nc1c(-c2cccs2)cnc2c(-c3ccc(F)cc3)cnn12 | 5.1 | · | 6.0 | -3.0 | ·
CC(C)Cn1c(SC(C)C(=O)Nc2ccc3c(c2)OCCO3)nc2ccccc2c1=O (configuration not stated) | · | 76.3* | -5.5 | · | ·
COc1ccc(NC(=O)c2cc(-c3cc(F)ccc3OC)n[nH]2)cn1 | · | · | 0.9 | · | ·
CCc1nc(NCC(C)C)c(C#N)c2c1COC(C)(C)C2 | 0.5 | 107.6* | -0.9 | 0.4 | 71.1*
COc1ccc(/C=N/NC(=O)c2nc(Cl)c(Cl)c(N)c2Cl)cc1COc1ccc(F)cc1F | 2.6 | 100.5* | 2.9 | 5.8 | 36.2
COc1cccc(NC(=O)Nc2ccncc2)c1 | -1.4 | -4.0 | 0.3 | 2.4 | ·
O=C(NC1CC1)c1ccc2nc([C@@H]3O[C@H](CO)[C@H](O)[C@H](O)[C@H]3O)[nH]c2c1 | · | · | 0.9 | · | ·
O=C(O)c1cc(-c2ccncc2)nc2ccc(S(=O)(=O)N3CCOCC3)cc12 | 0.1 | 23.9 | -3.5 | -1.6 | ·
C=C1C(=O)O[C@@H]2C[C@@H](C)[C@@H]3C=CC(=O)[C@@]3(C)[C@@H](OC(C)=O)[C@H]12 | -8.0 | 107.4* | · | -8.6 | 120.3*
CC1(c2ccccc2)CC(C)(C)N2C(=O)C3(C(C#N)=C(N)Oc4cc(O)ccc43)c3cccc1c32 (configuration not stated) | -0.6 | 106.4* | 0.0 | 0.4 | 104.1*
COc1ccc(C2NCCc3c2[nH]c2ccccc32)cc1CSc1nc2ccccc2s1 (configuration not stated) | · | 99.5* | -6.2 | · | 45.0
Oc1ccc(/C=N/Nc2cc(N3CCCC3)nc(N3CCCC3)n2)cc1 | 3.6 | 109.1* | -0.7 | 25.2 | 14.1
SMILES | CHOP UPR activ | CHOP inhibitor | FXN GAA850 act | UPR XBP1 act | CHOP inh conf
CCNC(=O)C1(C)CCCN(C(=O)c2cc(-c3cccs3)oc2C)C1 (configuration not stated) | · | · | -2.6 | · | ·
CC(C)C[C@H](N)CSSC[C@@H](N)CC(C)C | · | 4.8 | · | · | ·
CCc1nc2c(OCC(=O)N3CCOCC3)cccn2c1N(C)C(=O)COc1ccccc1 | · | · | -1.8 | · | ·
NS(=O)(=O)c1ccc(CCNC(=O)COC(=O)Cc2ccc(Cl)cc2)cc1 | · | · | 1.6 | · | ·
CCCCCc1ccc(OCCOCCn2c[n+](C)c3ccccc32)c(CCCCC)c1 | · | 107.7* | -3.2 | · | 122.1*
CCCc1cc(C(=O)N(C2CCCCC2)C2CCCCC2)no1 | 0.2 | 99.5* | -0.3 | -1.7 | 89.0*
CNc1oc(-c2ccc(C)cc2)nc1P(=O)(c1ccccc1)c1ccccc1 | 1.3 | 106.6* | 3.9 | 2.2 | 42.8
Cc1ccc(CCc2nnc(SCC(=O)Nc3ccccc3Cl)n2-c2ccccc2)o1 | -0.4 | 32.9 | 4.5 | -1.2 | ·
CC1(C(=O)NCc2ccccc2Br)CCN1Cc1ccc(-c2ccccc2)o1 (configuration not stated) | · | · | 2.0 | · | ·
CCOC(=O)C1(C)CCCCCN1C(=O)c1ccc(N(C)C)cc1 (configuration not stated) | · | · | -1.8 | · | ·
CC1=C(C(=O)Nc2ccc(C)cc2C)C(c2cccc(Cl)c2)n2nc(C(=O)OC(C)C)nc2N1 (configuration not stated) | 1.3 | 105.7* | -0.2 | -4.0 | 117.5*
Cc1csc(=O)n1CCC(=O)OCC(=O)NCc1ccccc1 | · | · | 1.2 | · | ·
CCCc1cc(=O)[nH]c(SCCOc2ccc(Cl)cc2)n1 | -0.6 | 101.1* | -3.7 | -0.5 | -8.4
Cc1ccc(NC(=O)C2(C)CCN2C(=O)Cc2ccccc2)cc1C (configuration not stated) | · | · | 0.8 | · | ·
CCOC(=O)c1sc(=S)n(Cc2ccccc2)c1C | -0.7 | 9.8 | 0.5 | 0.5 | ·
O=[N+]([O-])c1c(NCCCO)cc(SCc2ccco2)c2nonc12 | 0.0 | 19.5 | 3.3 | -0.7 | ·
Cc1nc(NC(=O)CSc2nc3cccnc3n2Cc2ccccc2)sc1C | -0.5 | 103.7* | -1.2 | 8.3 | 91.4*
Cc1ccc(-c2csc3nc4c5ccccc5c(NCCCN(C)C)nn4c(=O)c23)cc1 | 1.9 | 101.5* | 2.7 | 12.6 | -305.2
CCN(CC)C(=O)C1=C(C)N(CCC2=CCCCC2)C(=O)C(CC(=O)NC2CCCC2)C1 (configuration not stated) | · | · | -0.8 | · | ·
